Test results published in ChEMBL document CHEMBL1128216, “Rational design and synthesis of small molecule, non-oligosaccharide selectin inhibitors: (alpha-D-mannopyranosyloxy)biphenyl-substituted carboxylic acids” (J Med Chem, 1995).
pIC50: −log10 of the molar value. One block for each compound: values may come before it.

What was measured:
[1] = target: T1, E-selectin (Homo sapiens, UniProt P16581); experiment: In vitro inhibition of HL60 (human leukemia) cell binding to human recombinant e-selectin.; type: cell-based, HL-60
T1 sequence (P16581 whole entry): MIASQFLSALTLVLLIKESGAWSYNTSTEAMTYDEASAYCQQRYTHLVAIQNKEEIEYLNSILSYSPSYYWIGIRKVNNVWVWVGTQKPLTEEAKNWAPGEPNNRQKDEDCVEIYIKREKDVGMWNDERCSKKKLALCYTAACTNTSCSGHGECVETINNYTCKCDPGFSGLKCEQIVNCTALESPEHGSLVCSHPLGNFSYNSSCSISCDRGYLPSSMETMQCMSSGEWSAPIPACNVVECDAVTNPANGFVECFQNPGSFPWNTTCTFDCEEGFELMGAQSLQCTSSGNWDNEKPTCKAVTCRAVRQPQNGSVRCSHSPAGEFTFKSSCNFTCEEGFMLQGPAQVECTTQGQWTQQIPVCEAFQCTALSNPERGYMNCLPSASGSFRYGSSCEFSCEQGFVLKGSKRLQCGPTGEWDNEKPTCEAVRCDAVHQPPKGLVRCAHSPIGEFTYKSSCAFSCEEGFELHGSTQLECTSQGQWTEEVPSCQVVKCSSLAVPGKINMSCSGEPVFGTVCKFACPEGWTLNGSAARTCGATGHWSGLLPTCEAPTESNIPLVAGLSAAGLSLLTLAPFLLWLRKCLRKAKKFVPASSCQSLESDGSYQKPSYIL
In short: (§1)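 Human E-selectin (lectin, EGF and two complement repeats) fused to mouse IgG was captured on anti-mouse IgG magnetic beads overnight at 4 °C. Wells were pre-blocked with 3% BSA/PBS. Compound in PBS was mixed with calcein-labelled HL60 cells (10⁷/mL, RPMI 1640 + 10% FCS) and beads (4 × 10⁶/mL) for 10 min at room temperature. Unbound cells were removed magnetically with two PBS washes, and bound cells were lysed in 1% NP40.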

[2] = target: T2, L-selectin (Mus musculus, UniProt P18337); experiment: In vitro inhibitory activity against sialyl Lewis X expressing HL60 cell binding Selectin L; type: cell-based, HL-60
T2 sequence (P18337 whole entry): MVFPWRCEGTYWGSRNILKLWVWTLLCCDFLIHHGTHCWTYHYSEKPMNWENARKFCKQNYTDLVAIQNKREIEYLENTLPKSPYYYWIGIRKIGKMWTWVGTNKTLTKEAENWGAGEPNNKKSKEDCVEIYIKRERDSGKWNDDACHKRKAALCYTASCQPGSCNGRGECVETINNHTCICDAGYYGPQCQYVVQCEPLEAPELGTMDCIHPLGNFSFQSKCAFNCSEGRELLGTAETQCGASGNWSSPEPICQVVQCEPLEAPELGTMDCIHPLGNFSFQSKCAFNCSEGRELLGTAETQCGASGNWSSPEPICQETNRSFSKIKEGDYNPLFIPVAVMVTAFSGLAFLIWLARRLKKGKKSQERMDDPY

[3] = target: T3, P-selectin (Homo sapiens, UniProt P16109); experiment: In vitro inhibitory activity against sialyl Lewis X expressing HL60 cell binding Selectin P; type: cell-based, HL-60
T3 sequence (P16109 whole entry): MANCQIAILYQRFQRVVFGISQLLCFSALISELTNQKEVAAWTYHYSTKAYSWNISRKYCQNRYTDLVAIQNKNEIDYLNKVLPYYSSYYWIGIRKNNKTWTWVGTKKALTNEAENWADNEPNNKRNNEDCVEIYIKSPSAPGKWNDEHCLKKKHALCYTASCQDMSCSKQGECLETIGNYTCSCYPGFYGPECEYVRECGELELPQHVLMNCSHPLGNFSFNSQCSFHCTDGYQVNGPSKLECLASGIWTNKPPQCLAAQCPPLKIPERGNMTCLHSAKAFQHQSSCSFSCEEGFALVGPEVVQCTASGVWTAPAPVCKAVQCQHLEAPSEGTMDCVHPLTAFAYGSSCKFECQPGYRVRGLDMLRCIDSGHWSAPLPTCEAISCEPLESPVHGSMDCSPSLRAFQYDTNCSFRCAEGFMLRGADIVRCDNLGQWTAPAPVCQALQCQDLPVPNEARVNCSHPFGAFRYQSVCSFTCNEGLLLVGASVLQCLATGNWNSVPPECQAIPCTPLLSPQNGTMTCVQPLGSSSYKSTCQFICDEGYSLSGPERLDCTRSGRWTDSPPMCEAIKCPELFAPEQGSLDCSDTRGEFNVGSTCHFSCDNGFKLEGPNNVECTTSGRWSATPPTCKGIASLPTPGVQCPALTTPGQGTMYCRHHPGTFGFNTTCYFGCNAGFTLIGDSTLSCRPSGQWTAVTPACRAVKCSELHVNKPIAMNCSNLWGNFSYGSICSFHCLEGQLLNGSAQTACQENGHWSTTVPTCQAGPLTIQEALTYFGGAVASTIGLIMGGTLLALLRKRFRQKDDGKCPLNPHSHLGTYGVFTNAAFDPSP

[4] = target: T4, L-selectin (Mus musculus) (UniProt P18337); experiment: In vitro inhibitory activity against sialyl Lewis X expressing HL60 cell binding to Selectin L at 5 mM concentration; type: cell-based; conditions: HL-60
T4 sequence (whole entry): T2 sequence (P18337 whole entry)

[5] = target: T5, P-selectin (Homo sapiens) (UniProt P16109); experiment: In vitro inhibitory activity against sialyl Lewis X expressing HL60 cell binding Selectin P at 20 mM concentration; type: cell-based; conditions: HL-60
T5 sequence (whole entry): T3 sequence (P16109 whole entry)

[6] = target: T5, P-selectin (Homo sapiens); experiment: In vitro inhibitory activity against sialyl Lewis X expressing HL60 cell binding Selectin P at 25 mM concentration; type: cell-based; conditions: HL-60
[7] = target: T4, L-selectin (Mus musculus); experiment: In vitro inhibitory activity against sialyl Lewis X expressing HL60 cell binding to Selectin L at 8 mM concentration; type: cell-based; conditions: HL-60
[8] = target: T4, L-selectin (Mus musculus); experiment: In vitro inhibitory activity against sialyl Lewis X expressing HL60 cell binding to Selectin L at 6 mM concentration; type: cell-based; conditions: HL-60
[9] = target: T6, E-selectin (Homo sapiens) (UniProt P16581); experiment: In vitro inhibitory activity against sialyl Lewis X expressing HL60 cell binding to recombinant human E-selectin at 20 mM concentration; type: cell-based; conditions: HL-60; in short: as §1
T6 sequence (whole entry): T1 sequence (P16581 whole entry)

[10] = target: T4, L-selectin (Mus musculus); experiment: In vitro inhibitory activity against sialyl Lewis X expressing HL60 cell binding to Selectin L at 3 mM concentration; conditions: HL-60
[11] = target: T5, P-selectin (Homo sapiens); experiment: In vitro inhibitory activity against sialyl Lewis X expressing HL60 cell binding Selectin P at 10 mM concentration; type: cell-based; conditions: HL-60
[12] = target: T4, L-selectin (Mus musculus); experiment: In vitro inhibitory activity against sialyl Lewis X expressing HL60 cell binding Selectin L at 1 mM concentration; type: cell-based; conditions: HL-60
[13] = target: T4, L-selectin (Mus musculus); experiment: In vitro inhibitory activity against sialyl Lewis X expressing HL60 cell binding to Selectin L at 7 mM concentration; type: cell-based; conditions: HL-60
[14] = target: T6, E-selectin (Homo sapiens); experiment: In vitro inhibitory activity against sialyl Lewis X expressing HL60 cell binding to recombinant human E-selectin at 40 mM concentration; type: cell-based; conditions: HL-60; in short: as §1
[15] = target: T4, L-selectin (Mus musculus); experiment: In vitro inhibitory activity against sialyl Lewis X expressing HL60 cell binding to L-selectin at 6 mM concentration; type: cell-based; conditions: HL-60
[16] = target: T5, P-selectin (Homo sapiens); experiment: In vitro inhibitory activity against sialyl Lewis X expressing HL60 cell binding Selectin P at 23 mM concentration; type: cell-based; conditions: HL-60
[17] = target: T6, E-selectin (Homo sapiens); experiment: In vitro inhibitory activity against sialyl Lewis X expressing HL60 cell binding to recombinant human E-selectin at 16.3 mM concentration; type: cell-based; conditions: HL-60; in short: as §1

Compound: O=C(O)COc1ccccc1-c1ccccc1O[C@H]1O[C@H](CO)[C@@H](O)[C@@H](O)[C@@H]1O
- pIC50 [1]: 1.70
- inhibition [6]: 20%
- inhibition [7]: 0%

Compound: Cc1ccc(O[C@H]2O[C@H](CO)[C@@H](O)[C@@H](O)[C@@H]2O)c(-c2cccc(OCC(=O)O)c2)c1
- pIC50 [1]: 1.85

Compound: O=C(O)CCC(=O)c1ccc(-c2ccccc2O[C@H]2O[C@H](CO)[C@@H](O)[C@@H](O)[C@@H]2O)cc1
- inhibition [9]: 40%
- inhibition [5]: 0%
- inhibition [10]: 0%

Compound: CC(C(=O)O)c1cccc(-c2ccccc2O[C@H]2O[C@H](CO)[C@@H](O)[C@@H](O)[C@@H]2O)c1 (stereo in doubt; 9s)
- inhibition [8]: 0%
- inhibition [11]: 30%

Compound: O=C(O)CCNC(=O)c1ccc(-c2ccccc2O[C@H]2O[C@H](CO)[C@@H](O)[C@@H](O)[C@@H]2O)cc1
- pIC50 [1]: 1.44
- inhibition [12]: 0%

Compound: O=C(O)c1ccc(-c2ccccc2O[C@H]2O[C@H](CO)[C@@H](O)[C@@H](O)[C@@H]2O)cc1
- pIC50 [1]: 1.84
- inhibition [13]: 0%
- inhibition [5]: 0%

Compound: CC(C(=O)O)c1cccc(-c2ccccc2O[C@H]2O[C@H](CO)[C@@H](O)[C@@H](O)[C@@H]2O)c1 (stereo in doubt; 9r)
- inhibition [8]: 40%
- inhibition [14]: 0%

Compound: N#CCc1cccc(-c2ccccc2O[C@H]2O[C@H](CO)[C@@H](O)[C@@H](O)[C@@H]2O)c1
- pIC50 [1]: 2.15
- pIC50 [2]: 2.82
- inhibition [16]: 40%

Compound: O=C(O)CC(NC(=O)c1ccc(-c2ccccc2O[C@H]2O[C@H](CO)[C@@H](O)[C@@H](O)[C@@H]2O)cc1)C(=O)O (stereo not given in full)
- pIC50 [2]: 2.30
- inhibition [17]: 0%
- pIC50 [3]: 2.70

Other lines, results leading:

- pIC50 [1]: 2.52
- pIC50 [2]: 2.70
- pIC50 [3]: 2.70
Compound: CC(=O)N[C@H]1[C@H]([C@H](O)[C@H](O)CO)O[C@@](O[C@H]2[C@@H](O)[C@@H](CO)O[C@@H](O[C@@H]([C@H](O[C@@H]3O[C@@H](C)[C@@H](O)[C@@H](O)[C@@H]3O)[C@H](C=O)NC(C)=O)[C@H](O)CO)[C@@H]2O)(C(=O)O)C[C@@H]1O [SIALYL LEWIS X]

- pIC50 [1]: 2.42
- inhibition [4]: 0%
- inhibition [5]: 0%
Compound: O=C(N[C@@H](Cc1ccccc1)C(=O)O)c1ccc(-c2ccccc2O[C@H]2O[C@H](CO)[C@@H](O)[C@@H](O)[C@@H]2O)cc1

- pIC50 [1]: 2.34
- inhibition [8]: 0%
- inhibition [5]: 0%
Compound: O=C(O)CNC(=O)c1ccc(-c2ccccc2O[C@H]2O[C@H](CO)[C@@H](O)[C@@H](O)[C@@H]2O)cc1

- pIC50 [1]: 2.70
- pIC50 [2]: 3.00
- pIC50 [3]: 2.59
Compound: O=C(O)Cc1cccc(-c2ccccc2O[C@H]2O[C@H](CO)[C@@H](O)[C@@H](O)[C@@H]2O)c1

- pIC50 [1]: 2.21
- pIC50 [3]: 1.70
- inhibition [15]: 20%
Compound: O=C(O)COc1ccc(-c2ccccc2O[C@H]2O[C@H](CO)[C@@H](O)[C@@H](O)[C@@H]2O)cc1

- pIC50 [1]: 2.59
- inhibition [8]: 0%
- inhibition [5]: 0%
Compound: O=C(O)Cc1ccc(-c2ccccc2O[C@H]2O[C@H](CO)[C@@H](O)[C@@H](O)[C@@H]2O)cc1
